Screens: PubChem, Broad Institute
Many of the other results were omitted from the sample, so hits are more common in it than they were.
INS-1E rescue: rescue of cytokine-induced death in INS-1E beta cells; INS-1E cytokine-induced death, ATP luminescence, 48 h; normalised: neutral wells 0, positive control 100; protection from cytokine-induced ATP loss, % at 10 µM; 20,000 compounds, 0.1% hits;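 active = mean replicate protection from cytokine-induced ATP loss at least 50% and at least 75% of replicates each reaching 50%; inconclusive = meets only one of the two criteria, mean or replicate share; inactive = fails both the mean and replicate share criteria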
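assay system = INS-1E rat insulinoma cells | amount = 8000 cells per well | medium = phenol-red-free RPMI with 5% fetal bovine serum | doses = one compound concentration, pin transfer | timing = 48 h cytokine plus compound treatment, 10 min reagent incubation | also added = IL-1β, TNF-α and IFN-γ cytokine mix | signal = CellTiter-Glo luminescence measuring cellular ATP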
T cruzi intra: inhibitors of intracellular Trypanosoma cruzi. intracellular Trypanosoma cruzi in host cells, plate reader. 22,000 compounds, 4.9% hits. activity score (inhibition), % at 5.01 µM. AID 651903; in the data active = activity score above about 55%; inconclusive = no clear call, values can overlap the other calls;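 also: parasites and compound incubated about four days before reading; 0% = median of neutral control wells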
A1 apoptosis 2: compounds inhibiting A1, read as caspase activation; MEF A1-2A-BIM cells, caspase-Glo luminescence, 3 h; percent of clofoctol response, DMSO zero; caspase activation, % (test concentration not listed); 24,000 tested, under 10 active; AID 2465; in the data active = caspase activation above about 5.9%; inconclusive = no clear call, values can overlap the other calls; inactive = below about 2.2%
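System: mouse embryonic fibroblasts co-expressing A1 and BIM (A1-2A-BIM), primed for A1 dependence; amount: 2500 cells/well; doses: 50 nL pinned compound; schedule: cells settled overnight, compound exposure 3 h at 37 °C, 5% CO2; detection: Caspase-Glo 3/7 luminescence, 1 h at room temperature; read-out: Caspase-3/7 activation, seen as rise in luminescence signal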
Starred values were filed as active, the others as inactive; u = inconclusive; x = not tested or not shown.

SMILES | INS-1E rescue | T cruzi intra | A1 apoptosis 2
C[C@H](CO)N1C[C@H](C)[C@H](CN(C)S(=O)(=O)c2ccc(Oc3ccccc3)cc2)OCc2cnnn2CCCC1=O | 8.4 | 70.4* | 0.1
C[C@H](CO)N1C[C@H](C)[C@H](CN(C)Cc2ccc(C(F)(F)F)cc2)Oc2ccc(NC(=O)Nc3ccc4c(c3)OCO4)cc2CC1=O | -28.9 | 67.2* | -0.6
C[C@@H]1CN([C@@H](C)CO)C(=O)c2cccc(NC(=O)Nc3ccc(C(F)(F)F)cc3)c2O[C@H]1CN(C)S(=O)(=O)c1cccs1 | -20.3 | 78.7* | -0.1
C[C@@H]1CCCCO[C@H](CN(C)Cc2ccc(Cl)c(Cl)c2)[C@@H](C)CN([C@@H](C)CO)C(=O)c2cc(NC(=O)NC3CCCCC3)ccc2O1 | x | x | -0.1
Cc1noc(C)c1S(=O)(=O)Nc1ccc2c(c1)C(=O)N([C@@H](C)CO)C[C@@H](C)[C@H](CN(C)Cc1ccc(C(F)(F)F)cc1)O2 | -17.7 | 27.6 | x
Cc1ccc(S(=O)(=O)Nc2ccc3c(c2)CC(=O)N([C@H](C)CO)C[C@@H](C)[C@@H](CN(C)S(=O)(=O)c2ccc(Cl)cc2)O3)cc1 | -9.7 | 66.3* | 0.2
C[C@H]1CN([C@@H](C)CO)C(=O)c2cc(NC(=O)Nc3ccccc3)ccc2O[C@H]1CN(C)Cc1ccc(C(=O)Nc2ccccc2N)cc1 | -7.1 | 54.4 | x
C[C@@H]1CN([C@H](C)CO)C(=O)c2cc(NC(=O)c3ccncc3)ccc2O[C@@H](C)CCCCO[C@@H]1CN(C)C(=O)C1CCCCC1 | x | x | 0.4
C[C@H](CO)N1C[C@H](C)[C@H](CN(C)Cc2ccc(Oc3ccccc3)cc2)Oc2ccc(NC(=O)Nc3cccc4ccccc34)cc2CC1=O | -26.2 | 17.2 | x
Cc1ccc(S(=O)(=O)Nc2ccc3c(c2)CC(=O)N([C@H](C)CO)C[C@@H](C)[C@@H](CN(C)S(=O)(=O)c2cccs2)O3)cc1 | -10.4 | 67.6* | -0.2
Cc1ccc(S(=O)(=O)N(C)C[C@@H]2OCCCC[C@@H](C)Oc3ccc(NS(=O)(=O)c4c(C)noc4C)cc3C(=O)N([C@H](C)CO)C[C@H]2C)cc1 | x | x | -1.1
C[C@H](CO)N1C[C@H](C)[C@@H](CN(C)C(=O)Nc2ccc(F)cc2)Oc2c(NC(=O)c3nc4ccccc4s3)cccc2C1=O | -2.0 | -6.0 | 0.0
C[C@H]1CN([C@@H](C)CO)C(=O)Cc2cc(NC(=O)Nc3cccc4ccccc34)ccc2O[C@@H]1CN(C)Cc1ccc(C(=O)Nc2ccccc2N)cc1 | -14.2 | 37.9 | -1.7
C[C@@H]1CN([C@@H](C)CO)C(=O)Cc2cc(NC(=O)Nc3cccc4ccccc34)ccc2O[C@@H]1CN(C)Cc1ccc(Oc2ccccc2)cc1 | -0.9 | 67.9* | x
COc1ccc(CN(C)C[C@@H]2Oc3ccc(NS(=O)(=O)c4ccc(C)cc4)cc3CC(=O)N([C@H](C)CO)C[C@H]2C)cc1 | 7.7 | 67.7* | x
C[C@@H]1CN([C@@H](C)CO)C(=O)Cc2cc(NC(=O)CCN3CCOCC3)ccc2O[C@@H]1CN(C)Cc1ccc(Oc2ccccc2)cc1 | 7.3 | -34.0 | -0.3
C[C@@H]1CN([C@H](C)CO)C(=O)c2cc(NC(=O)Nc3cccc4ccccc34)ccc2O[C@@H](C)CCCCO[C@@H]1CN(C)Cc1ccc2c(c1)OCO2 | x | x | -0.1
Cc1noc(C)c1NC(=O)N(C)C[C@H]1Oc2ccc(NC(=O)C3CC3)cc2CC(=O)N([C@@H](C)CO)C[C@@H]1C | 0.9 | -10.4 | -0.7
O=C(NO)c1ccc(C(=O)N/N=C/c2cc(Br)ccc2O)cc1 | -48.2 | -15.5 | 0.6
C[C@H](CO)N1C[C@H](C)[C@H](CN(C)Cc2ccc(Oc3ccccc3)cc2)Oc2c(NC(=O)C3CCOCC3)cccc2C1=O | -9.3 | 7.1 | -0.1
C[C@@H]1CN([C@H](C)CO)C(=O)c2cccc(NC(=O)Nc3ccc(F)cc3)c2O[C@@H]1CN(C)S(C)(=O)=O | 2.5 | -33.0 | x
C[C@@H]1CN([C@@H](C)CO)C(=O)c2cc(NS(=O)(=O)c3ccc(F)cc3)ccc2O[C@H]1CN(C)S(=O)(=O)c1ccccc1 | -10.2 | 6.7 | -0.7
Cc1ccc(S(=O)(=O)Nc2ccc3c(c2)CC(=O)N([C@@H](C)CO)C[C@@H](C)[C@@H](CN(C)S(=O)(=O)c2ccc(C)cc2)O3)cc1 | -5.3 | 61.7* | 1.5
Cc1noc(C)c1S(=O)(=O)Nc1ccc2c(c1)CC(=O)N([C@H](C)CO)C[C@H](C)[C@H](CN(C)Cc1ccc(Cl)c(Cl)c1)O2 | -10.4 | 52.7 | 0.9
C[C@H]1CN([C@@H](C)CO)C(=O)c2cc(NC(=O)Nc3ccc(C(F)(F)F)cc3)ccc2O[C@H]1CN(C)Cc1ccc2c(c1)OCO2 | x | 34.2* | x
SMILES | INS-1E rescue | T cruzi intra | A1 apoptosis 2
C[C@H](CO)N1C[C@H](C)[C@H](CN(C)C)Oc2ncc(-c3ccc(F)cc3)cc2C1=O | x | 64.7* | 0.4
C[C@@H]1CN([C@@H](C)CO)C(=O)c2cc(NC(=O)Nc3ccc(F)cc3)ccc2O[C@@H](C)CCCCO[C@H]1CN(C)Cc1ccc(Cl)c(Cl)c1 | x | x | -0.7
C[C@H](CO)N1C[C@H](C)[C@H](CN(C)Cc2ccc(C(=O)Nc3ccccc3N)cc2)Oc2ccc(NC(=O)Nc3cccc4ccccc34)cc2C1=O | -11.9 | 29.7 | 0.1
C[C@@H]1CN([C@@H](C)CO)C(=O)c2cccc(NC(=O)c3nc4ccccc4s3)c2O[C@H]1CN(C)C(=O)Nc1ccc(C(F)(F)F)cc1 | -10.7 | 83.9* | 0.8
C[C@H](CO)N1C[C@H](C)[C@H](CN(C)Cc2ccc(C(F)(F)F)cc2)OCc2cnnn2CCCC1=O | -0.7 | 14.7 | -0.6
Cc1noc(C)c1S(=O)(=O)Nc1ccc2c(c1)C(=O)N([C@H](C)CO)C[C@H](C)[C@H](CN(C)Cc1ccc(C(F)(F)F)cc1)O2 | -12.1 | 63.1* | x
C[C@@H]1CN([C@H](C)CO)C(=O)c2cccc(NC(=O)c3nc4ccccc4s3)c2O[C@@H]1CN(C)Cc1ccc(C(F)(F)F)cc1 | -62.9 | 69.2 | x
C[C@@H]1CN([C@@H](C)CO)C(=O)Cc2cc(NS(=O)(=O)c3ccc(Cl)cc3)ccc2O[C@@H]1CN(C)Cc1ccccc1 | -8.3 | 35.2 | -0.8
Cc1noc(C)c1NC(=O)Nc1ccc2c(c1)C(=O)N([C@@H](C)CO)C[C@@H](C)[C@H](CN(C)Cc1ccc(C(=O)O)cc1)O2 | 2.6 | -38.5 | x
C[C@H](CO)N1C[C@H](C)[C@@H](CN(C)Cc2ccc(C(F)(F)F)cc2)Oc2ccc(NS(=O)(=O)c3cccs3)cc2C1=O | -12.5 | 60.1* | -0.8
Cc1noc(C)c1S(=O)(=O)Nc1ccc2c(c1)C(=O)N([C@H](C)CO)C[C@H](C)[C@@H](CN(C)C(=O)Nc1ccc(C(F)(F)F)cc1)OCCCC[C@@H](C)O2 | 2.2 | 58.0* | x
CC(C)NC(=O)Nc1ccc2c(c1)C(=O)N([C@@H](C)CO)C[C@H](C)[C@@H](CN(C)S(=O)(=O)c1cccs1)OCCCC[C@@H](C)O2 | x | x | 0.1
C[C@H]1CN([C@@H](C)CO)C(=O)c2cccc(NC(=O)c3ccncc3)c2O[C@@H]1CN(C)Cc1ccc(-c2ccccc2)cc1 | -16.0 | 79.2* | x
C[C@H]1CN([C@@H](C)CO)C(=O)c2cc(NC(=O)Nc3ccc(C(F)(F)F)cc3)ccc2O[C@@H]1CN(C)C(=O)Nc1ccc(F)cc1 | 1.7 | -3.4 | 0.0
C[C@@H]1CCCCO[C@@H](CN(C)C(=O)c2ccncc2)[C@H](C)CN([C@@H](C)CO)C(=O)c2cc(NS(=O)(=O)c3ccc(Cl)cc3)ccc2O1 | x | x | -0.4
